# Screening results from PubChem BioAssay.
# Only some compounds are listed: those with a hit (about 12% of all), similar ones and a draw of the others.
# ABCG2 block: human ABCG2 inhibition, ABCB1 as counter-screen | IgMXP3 cells, JC-1 efflux, flow cytometry | Q9UNQ0 | inhibition, % at 6.6 µM | 190,000 tested, 0.1% active;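 active means inhibition above 80%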;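 further: 0% = DMSO and 100% = nicardipine control wells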
#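 material = IgMXP3 (ABCG2) plus far-red-tagged CCRF-Adr (ABCB1) cells | amount = 3 million cells/mL, equal mix of both lines | also added = JC-1 transporter substrate | dosing = one concentration, 6.6 µM final | schedule = 10 min at 25 °C | measured by = flow cytometric JC-1 green MFI at 530 nm | read-out basis = percent efflux inhibition, scaled nicardipine 100% to DMSO 0%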
# ABCB1 block: inhibitors of human ABCB1 transporter, ABCG2 counter-screen; P08183; CCRF-Adr cells, JC-1 efflux, flow cytometry; inhibition, % at 6.6 µM; 190,000 tested, 0.067% active; AID 1326; in the data active means inhibition above about 40%;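 further: 0% = vehicle and 100% = reference inhibitor; higher value means more JC-1 retained so stronger ABCB1 efflux block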
# Target sequence (P08183 whole entry, looked up): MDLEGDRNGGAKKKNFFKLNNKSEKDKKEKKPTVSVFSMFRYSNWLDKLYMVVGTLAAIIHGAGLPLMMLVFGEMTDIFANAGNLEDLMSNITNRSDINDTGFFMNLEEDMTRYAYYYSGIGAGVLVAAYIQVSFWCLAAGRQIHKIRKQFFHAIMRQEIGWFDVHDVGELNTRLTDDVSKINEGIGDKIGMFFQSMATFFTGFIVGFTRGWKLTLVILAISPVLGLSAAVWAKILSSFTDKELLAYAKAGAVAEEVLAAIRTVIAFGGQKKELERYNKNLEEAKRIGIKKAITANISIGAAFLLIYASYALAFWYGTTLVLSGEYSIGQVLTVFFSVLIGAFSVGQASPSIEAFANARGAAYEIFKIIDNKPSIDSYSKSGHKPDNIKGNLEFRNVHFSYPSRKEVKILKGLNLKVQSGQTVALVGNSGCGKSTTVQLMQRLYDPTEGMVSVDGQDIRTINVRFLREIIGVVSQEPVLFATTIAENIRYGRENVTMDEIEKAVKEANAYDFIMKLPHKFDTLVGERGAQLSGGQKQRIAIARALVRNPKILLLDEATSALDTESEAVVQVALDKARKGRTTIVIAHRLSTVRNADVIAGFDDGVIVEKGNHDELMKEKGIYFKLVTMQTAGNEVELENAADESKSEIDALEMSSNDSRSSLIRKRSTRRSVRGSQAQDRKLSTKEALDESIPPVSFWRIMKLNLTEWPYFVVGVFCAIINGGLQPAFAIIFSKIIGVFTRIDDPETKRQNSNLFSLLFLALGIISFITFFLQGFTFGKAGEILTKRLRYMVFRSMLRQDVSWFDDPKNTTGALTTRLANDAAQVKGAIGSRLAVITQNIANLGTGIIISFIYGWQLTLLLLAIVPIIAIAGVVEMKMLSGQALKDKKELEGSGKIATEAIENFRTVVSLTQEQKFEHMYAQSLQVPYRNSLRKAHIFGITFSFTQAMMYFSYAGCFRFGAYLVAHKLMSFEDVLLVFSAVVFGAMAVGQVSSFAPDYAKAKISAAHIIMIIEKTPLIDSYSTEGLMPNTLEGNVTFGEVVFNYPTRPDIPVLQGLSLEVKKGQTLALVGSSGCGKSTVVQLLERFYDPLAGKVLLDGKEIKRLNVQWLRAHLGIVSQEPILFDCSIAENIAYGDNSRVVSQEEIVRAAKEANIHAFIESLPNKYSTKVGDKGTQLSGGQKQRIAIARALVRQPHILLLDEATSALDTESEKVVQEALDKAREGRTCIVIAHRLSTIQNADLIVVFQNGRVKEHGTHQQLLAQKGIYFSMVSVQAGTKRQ
# RAM network inh: yeast RAM network inhibition; S. cerevisiae dse1pr::URA3 reporter, 5-FOA growth OD615, 2 d; analog-sensitive cbk1-as2 kinase mutant strain; inhibition, % at 50 µM; 190,000 tested, 1.8% active;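 active means inhibition above a set limit, 3 SD over mean compound inhibition, cut at about 8.4% in these data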;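 further: 0% = DMSO-only wells with no growth and 100% = 10 µM 1-NA-PP1 full growth; inhibition rescues growth on 5-FOA so higher OD means more RAM inhibition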
# WT yeast gro inh: growth inhibition of WT yeast, mitochondrial fusion screen; 190,000 tested, 2.1% active; inhibition, % at 10 µM; mitochondrial fusion phenotypic screen, WT strain; in the data active means inhibition above about 58%; tested in S. cerevisiae
# L major viab: reduces viability of Leishmania major promastigotes; resazurin fluorescence viability; AID 1063; 200,000 tested, 9% active; inhibition, % at 10 µM; in the data active means inhibition above about 50%;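 further: promastigotes grown with compound for 44 hours at 28 °C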
# * hit, by the source's call; · = not tested or not shown.
SMILES,ABCG2 block,ABCB1 block,RAM network inh,WT yeast gro inh,L major viab
O=C(NCCCn1ccnc1)C(=O)NCC(c1cccnc1)N1CCN(c2ccc(F)cc2)CC1 (centres undefined),11,1,0,-5,-1
Cc1cc(=O)[nH]c2c(C)c(N)ccc12,0,0,4,13,-6
Cc1nn(C2CCCO2)c(=O)nc1N (centres undefined),1,1,0,-8,2
CC(=O)c1ccc(N2CCN(c3ccc(C(F)(F)F)cn3)CC2)cc1,7,0,2,-8,12
Cn1cnnc1SCC(=O)Nc1ncc(C(F)(F)F)cc1Cl,9,1,3,4,3
COc1ccc(C2CC(c3cccs3)=NN2c2ccc(C=O)cc2)cc1 (centres undefined),-12,3,6,18,92*
COCCNC(=O)c1cc(-c2cccc(OC)c2)on1,3,0,-1,11,-2
CCSc1nnc(NC(=O)C2CCN(S(=O)(=O)c3ccccc3C(F)(F)F)CC2)s1,38,1,3,-27,55*
N=C1C(c2ccccc2)=C(O)CN1c1cccc(O)c1,3,1,3,0,-1
Cc1cccc(C)c1NC(=O)CSc1nnc(C)c(=O)[nH]1,-3,1,-2,-12,66*
Cc1cccc(OCCCN2CCCCCC2)c1,3,1,0,-10,98*
Cc1c(Cl)cccc1NC(=O)c1cc(-c2ccccc2O)n[nH]1,-1,0,4,68*,-5
CN1C(=O)C2(c3ccccc31)N(C)CC(c1ccccn1)C21SC(=S)N(Cc2ccco2)C1=O (centres undefined),-4,-3,3,9,100*
COc1ccccc1/C=C/C=N/NC(=O)CCn1nnc2ccccc21,18,1,2,5,-5
COc1ccc(CC(C)N2CCN(c3ccccc3)CC2)cc1OC (centres undefined),2,1,1,-1,78*
CCC1(C(=O)c2ccc(Cl)cc2)C2c3ccccc3OC(=O)C21C(=O)Nc1ccccc1 (centres undefined),4,1,3,-12,-6
C=CCCCCCCCCC(=O)Nc1c[nH]c(=O)[nH]c1=O,0,0,4,·,93*
O=C(NC1CCS(=O)(=O)C1)c1ccc(S(=O)(=O)N2CCCCC2)cc1 (centres undefined),7,1,1,-1,-8
O=C(Cc1cccs1)NCCCc1ccccc1,1,0,0,-4,-3
O=S(=O)(c1ccccc1)c1nc(-c2ccco2)oc1Nc1ccccc1,23,3,3,14,76*
Cc1cccc(NC(=O)c2ccc([N+](=O)[O-])o2)n1,0,0,0,4,96*
C/C(=N\NC(=S)NC1CCCCC1)c1cccs1,33,1,3,71*,25
N#Cc1c(NC(=O)CN2C(=O)c3ccccc3C2=O)oc(-c2ccccc2)c1-c1ccccc1,·,·,·,·,2
CCC(C)(C)NC(=O)CN(C(=O)c1snc(C(N)=O)c1N)c1ccc2c(c1)OCCO2,1,0,3,73*,13
CCNC(=S)NNC(=O)c1cc(-c2ccc(OC)cc2)nc2ccccc12,0,0,2,68*,2
SMILES,ABCG2 block,ABCB1 block,RAM network inh,WT yeast gro inh,L major viab
CCC(CC)c1nnc(NC(=O)c2cccnc2SC)s1,6,1,1,-7,-3
COc1ccc(NC(=S)NCCc2ccc(Cl)cc2)c(OC)c1,4,0,0,67*,12
COc1ccccc1NC(=S)NC1CCCCCC1,7,0,0,59*,48
O=C(Nc1nc(-c2cccnc2)cs1)c1ccccc1[N+](=O)[O-],4,-1,6,-6,-2
S=C(Nc1ccccc1)Nc1ccc(Cl)cn1,7,0,3,14,41
COCCNC(=S)NNC(=O)c1ccc(-n2cnnn2)cc1,2,1,3,4,-7
